The values below come from PMC10644204 (Pharmacology Research & Perspectives, 2023).

SMILES strings stand for the structures.

Data set [1] has as its system QT interval. The settings on record: supratherapeutic vs therapeutic doses; cited from earlier work.
Data set [2] in a line: Plasma pharmacokinetics, part 2 main QTc study. It counts as in vivo, human. The settings on record: human, plasma, oral, 400 mg. The method, boiled down:
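Moderate-fat meal 30 min before each dose. Plasma sampled predose on Days 1, 5, 6 and 7, and on Day 7 at 0.5–24 h postdose. Test compound assayed by validated UHPLC-MS/MS (3.00–1000 ng mL−1).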

The subject of data set [3] is healthy participants. It counts as in vivo, human. Conditions: moxifloxacin 400 mg single dose.
Data set [4] has as its system healthy participants. Kind of data set: Safety assessments. The class given is in vivo, human. The settings on record: part 2, Moxifloxacin 400 mg (N = 40). A digest of the protocol:
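Part 2 healthy participants confined from Day −2 of period 1 to Day 9 of period 4. […] AEs monitored throughout, recording duration, severity, causality and outcome, alongside safety ECGs, laboratory tests, physical examination and vital signs.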

Take `COc1cnc(-n2cnc(C)n2)c2c1c(C(=O)C(=O)N1CCN(C(=O)c3ccccc3)CC1)cn2COP(=O)(O)O` [fostemsavir]: in data set [1], the QT prolongation entry is given as “QT prolongation with supratherapeutic doses but not therapeutic doses”.

The Cmax is the highest concentration seen after dosing. As usually defined, the Tmax is the time at which the peak concentration occurs. Take `COc1c(N2C[C@@H]3CCCN[C@@H]3C2)c(F)cc2c(=O)c(C(=O)O)cn(C3CC3)c12` [Moxifloxacin, moxifloxacin, reference compound]: in data set [2], the concentration peaked (Cmax) at 1960 ng/mL and the time of peak concentration (Tmax) came to 4 h. Besides, in data set [3], the “Observations of ΔQTcF >30 ms” value is reported as “no participants”. In data set [4], the “AE: Abdominal pain” value was 1 (3) n (%), the “AE: Acne” value is 0 n (%), the “AE: Diarrhea” value is 0 n (%) and the “AE: Gastrointestinal disorders” value is on record as 2 (5) n (%). In data set [4], the “AE: General disorders and administration site conditions” value was 1 (3) n (%); the “AE: Immune system disorders” value was 1 (3) n (%); the “AE: Infections and infestations” value was 0 n (%); the “AE: Maculopapular rash” value is recorded as 0 n (%). In data set [4], the “AE: Medical device site dermatitis” value is listed as 0 n (%); the “AE: Nausea” value is recorded as 0 n (%); the “AE: Nervous system disorders” value is recorded as 2 (5) n (%); the “AE: Renal and urinary disorders” value is on record as 1 (3) n (%). Besides, in data set [4], the “AE: Reproductive system and breast disorders” value is reported as 0 n (%); the “AE: Respiratory, thoracic, and mediastinal disorders” value was 0 n (%); the “AE: Skin and subcutaneous tissue disorders” value was 0 n (%); the “AE: Vessel puncture site pain” value is reported as 1 (3) n (%). Further, in data set [4], the “Any AE” value was 4 (10) n (%), the “Any drug-related AE” value is 2 (5) n (%), the “Drug-related AE: Abdominal pain” value is recorded as 1 (3) n (%) and the “Drug-related AE: Acne” value is given as 0 n (%). In data set [4], the “Drug-related AE: Diarrhea” value is recorded as 0 n (%); the “Drug-related AE: Fatigue” value is reported as 0 n (%); the “Drug-related AE: Gastrointestinal disorders” value is given as 1 (3) n (%); the “Drug-related AE: General disorders and administration site conditions” value is recorded as 0 n (%). In addition, in data set [4], the “Drug-related AE: Maculopapular rash” value is 0 n (%); the “Drug-related AE: Nausea” value was 0 n (%); the “Drug-related AE: Pruritus” value is 0 n (%); the “Drug-related AE: Renal and urinary disorders” value is 1 (3) n (%). Besides, in data set [4], the “Drug-related AE: Skin and subcutaneous tissue disorders” value is 0 n (%); the “Drug-related AE: Urinary hesitation” value is 1 (3) n (%). The “Any drug-related AE” value in data set [4] (listed as moxifloxacin) was 2 n (%).

For the compound `Cc1cc(/C=C/C#N)cc(C)c1Nc1ccnc(Nc2ccc(C#N)cc2)n1` [rilpivirine], the QT prolongation entry in data set [1] was “QT prolongation with supratherapeutic doses but not therapeutic doses”.
